Shown are actives, neighbours in structure and some others; about 4.8% of the full set was active somewhere.
697 NFkB inh: inhibitors of PMA/ionomycin-induced NF-kB reporter, 697 cells, primary screen, B-cell NF-kB inhibitor project, cell-based, luminescence, uHTS | 697 B-cell NF-kB luciferase reporter, 16 h | actives 0.33% (n = 330,000) | inhibition, % at 4 µM; in the data active means inhibition above about 35%
HSF-1 act: HSF-1 activators, primary screen, NIH3T3-HGL cells, MG132 stress, luminescence, single point | NIH3T3-HGL HSF-1 luciferase reporter, 8 h; 100% = twice DMSO control signal | actives 1.7% (n = 300,000) | activation, % at 9 µM;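 active means mean replicate activation of at least 50% with a set share of replicates each reaching 50%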;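 further: 0% = median of the neutral control wells and 100% = twice that signal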
T cruzi repl: inhibitors of intracellular T. cruzi growth, primary screen, luminescence, NIH3T3 host cells; actives 1.4% (n = 300,000); T. cruzi beta-gal in NIH3T3, 90 h; inhibition, % (test concentration not listed);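 active means mean inhibition across valid replicates above about 55%, limit read from the data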;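 further: signal also drops with host cell toxicity which is not excluded here; 0% = plate median of DMSO wells and 100% = zero luminescence signal; higher percent means less beta-gal luminescence so fewer parasites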
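Incubation – ≥90 h infection period, 3 h prior cell attachment · System – NIH/3T3 fibroblasts plus reporter T. cruzi · Doses – compound pinned at 50 nL/well, DMSO · Read-out basis – percent inhibition of parasite-derived β-gal signal · Signal – luminescent β-galactosidase signal after 60 min lysis · Also added – 5000 T. cruzi trypomastigotes/well · Medium – Low-serum DMEM with 2% FBS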
Jurkat NFkB inh: inhibitors of induced NF-kB luciferase reporter, primary screen, TCR NF-kB activation inhibitor project, cell-based, luminescence, uHTS; Jurkat, PMA/ionomycin-induced NF-kB luciferase reporter; inhibition, % at 4 µM; actives 0.53% (n = 330,000); in the data active means inhibition above about 50%
HSF1 inh: HSF1 inhibitors in luciferase reporter cells, primary screen, cell-based, NIH3T3, luminescence; actives 0.77% (n = 300,000); NIH3T3-HGL HSE-luciferase, MG132-induced, luminescence 8 h; active compounds read low; activity change, negative = inhibition, % at 7.5 µM (by protocol);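 active means more than half of replicate wells show activity change below -50%, luminescence cut by over half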;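 further: luciferase reports HSF-1 transcriptional activity via heat shock element; 0% = median of DMSO wells and -100% = zero luminescence signal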
GPR7 antag: GPR7 receptor antagonists, primary screen, cell-based, fluorescence, single concentration. Neuropeptides B/W receptor type 1 (Homo sapiens), P48145. actives 1.1% (n = 290,000). GPR7-expressing cells, fluorescence antagonist assay. inhibition, % at 4.4 µM; in the data active means inhibition above about 16%, passing the limit was not always enough;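 further: cells stimulated with the agonist NPW; 0% = agonist with vehicle and 100% = vehicle without agonist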
Target sequence (P48145 whole entry, looked up): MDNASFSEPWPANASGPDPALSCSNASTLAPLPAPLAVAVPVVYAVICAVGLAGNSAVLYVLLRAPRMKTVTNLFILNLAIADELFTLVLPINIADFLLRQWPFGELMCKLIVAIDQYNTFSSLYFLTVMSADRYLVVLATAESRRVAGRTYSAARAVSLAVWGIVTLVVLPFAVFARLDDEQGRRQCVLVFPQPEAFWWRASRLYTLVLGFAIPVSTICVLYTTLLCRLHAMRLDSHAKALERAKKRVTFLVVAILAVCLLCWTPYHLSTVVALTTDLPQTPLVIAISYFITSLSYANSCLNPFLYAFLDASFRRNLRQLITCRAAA
* hit, by the source's call.

Screening COc1c(Cl)cccc1-c1cn2ccccc2n1 returned 697 NFkB inh -136, HSF-1 act -39, T cruzi repl -3, Jurkat NFkB inh -107, HSF1 inh inconclusive and GPR7 antag -9.
`COc1ccccc1/C=C(\C)C(=O)c1c(C)cc(C)[nH]c1=O` gave 697 NFkB inh 20, HSF-1 act 57*, T cruzi repl -3, Jurkat NFkB inh 4, HSF1 inh 20 and GPR7 antag -10.
`C=CCn1cc(C(C)=O)c(=O)[nH]c1=O` gave 697 NFkB inh -4, HSF-1 act 19, T cruzi repl -6, Jurkat NFkB inh -10, HSF1 inh -2 and GPR7 antag 5.
Screening Cc1nn(CC(=O)NCc2cccc3ccccc23)c(=O)c2ccccc12 returned 697 NFkB inh -11, HSF-1 act 6, T cruzi repl 4, Jurkat NFkB inh -7, HSF1 inh 0 and GPR7 antag -8.
`COc1ccc(CNC(=O)C(=O)NCc2cccnc2)cc1` gave 697 NFkB inh 9, HSF-1 act -6, T cruzi repl -9, Jurkat NFkB inh 0, HSF1 inh -5 and GPR7 antag -15.
COCCNC(=O)Cn1nc(-c2ccccc2F)ccc1=O was read as 697 NFkB inh -2, HSF-1 act 6, T cruzi repl -3, Jurkat NFkB inh 6, HSF1 inh 3 and GPR7 antag -7.
`CCC(C)[C@H](NC(=O)OC(C)(C)C)C(=O)NCC1CCC(C(=O)N[C@@H](Cc2ccccc2)C(=O)O)CC1` (stereo not given in full) gave 697 NFkB inh 6, HSF-1 act 9, T cruzi repl -3, Jurkat NFkB inh 16, HSF1 inh 2 and GPR7 antag -1.
`O=C(/C=C/c1ccccc1)c1cc(Br)ccc(=O)c1O` gave 697 NFkB inh -45, HSF-1 act 91*, T cruzi repl 48, Jurkat NFkB inh -23, HSF1 inh 72 and GPR7 antag -5.
`COc1ccccc1C(=O)COC(=O)Cn1nc(C)c([N+](=O)[O-])c1C` gave 697 NFkB inh 14, HSF-1 act -6, T cruzi repl -4, Jurkat NFkB inh 7 and HSF1 inh -6.
For CN(C)C(=O)CCC(=O)N(C)CC1CCCN(CCc2ccc(F)cc2)C1 (stereo not given) the results were 697 NFkB inh -14, HSF-1 act -6, T cruzi repl -8, Jurkat NFkB inh 6, HSF1 inh -1 and GPR7 antag 12.
Screening CCN1CCN(c2ccc(S(=O)(=O)N3CCCCC3)cc2NC(=O)c2ccc(C)o2)CC1 returned 697 NFkB inh -5, HSF-1 act 1, T cruzi repl 55*, Jurkat NFkB inh 4 and HSF1 inh -1.
Cc1ccc(-c2c[n+](CC(=O)c3ccc(Br)cc3)c3n2CCCCC3)cc1 was read as 697 NFkB inh -29, HSF-1 act -3, T cruzi repl 74*, Jurkat NFkB inh 8, HSF1 inh -6 and GPR7 antag 8.
N#C/C(=C/c1cn(-c2ccccc2)nc1-c1cccc(OCc2ccc(F)cc2)c1)C(=O)NCCCn1ccnc1 was read as 697 NFkB inh 5, HSF-1 act 20, T cruzi repl 63*, Jurkat NFkB inh -3, HSF1 inh 0 and GPR7 antag -4.
CC/C=C(/NC(C)=O)c1ccccc1 was read as 697 NFkB inh 20 and Jurkat NFkB inh -2.
For CC1CN(c2nc3ccccc3nc2SCC(=O)Nc2cccc(C(F)(F)F)c2)CC(C)O1 (stereo not given) the results were 697 NFkB inh -27, HSF-1 act 18, T cruzi repl 29, Jurkat NFkB inh -9 and HSF1 inh 9.
COC(=O)Cc1c(C)c2ccc(OC(=O)c3ccccc3)cc2oc1=O was read as 697 NFkB inh 7, HSF-1 act 61*, T cruzi repl -32, Jurkat NFkB inh 9, HSF1 inh 27 and GPR7 antag 10.
Screening O=C(Nc1ccccc1)C1=C(O)CC(c2ccoc2)CC1=Nc1ccccc1 (stereo not given) returned 697 NFkB inh 8, HSF-1 act 86*, T cruzi repl 22, Jurkat NFkB inh 6, HSF1 inh 68 and GPR7 antag 21.
Screening O=C(NCCC1CCCCN1S(=O)(=O)c1ccc(F)cc1)C(=O)Nc1ccccc1F (stereo not given) returned 697 NFkB inh -7, HSF-1 act -75, T cruzi repl -7, Jurkat NFkB inh -2 and HSF1 inh -67*.
Cc1cc2oc(=O)cc(CN3CCN(C/C=C/c4ccccc4)CC3)c2cc1O was read as 697 NFkB inh -13, HSF-1 act 13, T cruzi repl 55*, Jurkat NFkB inh 11, HSF1 inh 0 and GPR7 antag 7.
O=C(O)[C@H](Cc1ccccc1)N1C(=O)c2c(Cl)c(Cl)c(Cl)c(Cl)c2C1=O was read as 697 NFkB inh 4, HSF-1 act 30, T cruzi repl -35, Jurkat NFkB inh 8, HSF1 inh 26 and GPR7 antag -2.
Screening O=C(CNS(=O)(=O)c1ccccc1F)Nc1ccc(N2CCOCC2)cc1 returned 697 NFkB inh 8, HSF-1 act -91, T cruzi repl -12, Jurkat NFkB inh 9, HSF1 inh -88* and GPR7 antag -4.
`CC1CC1C(=O)Nc1nc2ccc(Cl)cc2s1` (stereo not given) gave 697 NFkB inh -119, HSF-1 act 61*, T cruzi repl 13, Jurkat NFkB inh -67 and HSF1 inh 44.
`COc1cccc(-c2nc(=S)c3c(n2Cc2ccco2)CCCC3)c1` gave 697 NFkB inh 25, HSF-1 act 124*, T cruzi repl 26, Jurkat NFkB inh 9, HSF1 inh 114 and GPR7 antag -4.
COc1cc(SSc2cc(OC)cc([N+](=O)[O-])c2N)c(N)c([N+](=O)[O-])c1 was read as 697 NFkB inh -7, HSF-1 act 88*, T cruzi repl 53, Jurkat NFkB inh -19, HSF1 inh 38 and GPR7 antag -5.
For CC(/C=N/N1CCN(Cc2ccccc2)CC1)=C\c1ccccc1 the results were 697 NFkB inh 14, HSF-1 act 18, T cruzi repl 27, Jurkat NFkB inh 13, HSF1 inh 14 and GPR7 antag 11.
`C=CCSC1=Nc2sccc2C2=NC(=O)CN12` gave 697 NFkB inh 11, HSF-1 act -81, T cruzi repl 6, Jurkat NFkB inh 11, HSF1 inh -75* and GPR7 antag -11.
